Experimental data as given in ChEMBL document CHEMBL1177650, “Synthesis, structural elucidation and in vitro antiparasitic activity against Trypanosoma cruzi and Leishmania chagasi parasites of novel tetrahydro-1-benzazepine derivatives” (Bioorg Med Chem, 2010).

How the values were obtained:
[1] = Cytotoxicity against african green monkey Vero cells after 72 hrs by MTT assay; format: cell-based; details: chlorocebus sabaeus
Procedure, shortened: (§1)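 Vero or transformed THP-1 cells incubated with compound (0.3–300 μM) 72 h at 37 °C, 5% CO2; untreated controls. MTT read-out, formazan OD at 580 nm; % cytotoxicity = 100 × (OD control − OD treated)/OD control. CC50/CC90 by sigmoidal regression; triplicates, repeated twice. DMSO stocks 100× concentrated, diluted in medium.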

Trypanosoma cruzi [2] = test: Antitrypanosomal activity against Trypanosoma cruzi 320I01 epimastigotes after 72 hrs by haemocytometry; format: functional, organism-based; details: 320I01, 72 h
Procedure, shortened: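 Late-phase T. cruzi epimastigotes cultured in LIT medium with hiFCS at 28 °C; threefold serial dilutions (0.3–100 μM) for 72 h at 28 °C, untreated controls. Parasites counted in a haemocytometer; IC50/IC90 by sigmoidal regression; each concentration in triplicate, two experiments.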

[3] = Selectivity index, CC50 for african green monkey Vero cells to IC50 for Trypanosoma cruzi 320I01 epimastigote; format: functional
Procedure, shortened: (§2)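 Selectivity index computed as CC50 in Vero cells divided by IC50 against the T. cruzi stage named in the line.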

Trypanosoma cruzi [4] = test: Antitrypanosomal activity against Trypanosoma cruzi 320I01 amastigotes infected in african green monkey Vero cells after 5 days by Giemsa staining; format: functional, organism-based; details: 320I01, Vero, 120 h
Procedure, shortened: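 Vero cells (RPMI, 5% hiSBF, 37 °C, 5% CO2) infected 24 h with tissue-derived T. cruzi trypomastigotes at parasite:cell 10:1. Compound dilutions (top 100 μM) applied 5 days at 37 °C, 5% CO2, medium changed once at day 3. Infected cells scored per 300 cells on methanol-fixed Giemsa preparations; IC50/IC90 by sigmoidal regression; triplicates, two experiments.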

[5] = Selectivity index, CC50 for african green monkey Vero cells to IC50 for Trypanosoma cruzi 320I01 amastigotes; format: functional; procedure, shortened: as §2
Leishmania chagasi [6] = test: Antileishmanial activity against Leishmania chagasi MHOM/BR/74/PP75 promastigotes after 72 hrs by haemocytometry; format: functional, organism-based; details: MHOM/BR/74/PP75, 72 h
Procedure, shortened: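 Late-phase L. chagasi promastigotes, grown at 28 °C in RPMI 1640 with hemin, HEPES and 10% hiSBF, exposed to threefold serial dilutions (0.3–100 μM) for 72 h at 28 °C; untreated controls. Growth inhibition from haemocytometer counts; IC50/IC90 by sigmoidal regression; triplicates, repeated twice.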

[7] = Cytotoxicity against human THP1 cells after 72 hrs by MTT assay; format: cell-based; details: THP-1 cells; procedure, shortened: as §1
[8] = Selectivity index, CC50 for human THP1 cells to IC50 for Leishmania chagasi MHOM/BR/74/PP75 promastigotes; format: functional, THP-1
Procedure, shortened: (§3)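 Selectivity index computed as CC50 in THP-1 cells divided by IC50 against the L. chagasi stage named in the line.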

Leishmania chagasi [9] = test: Antileishmanial activity against Leishmania chagasi MHOM/BR/74/PP75 amastigotes infected in human THP1 cells after 5 days by Giemsa staining; format: functional, organism-based; details: MHOM/BR/74/PP75, THP-1, 120 h
Procedure, shortened: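 THP-1 cells (RPMI, 5% hiSBF, 37 °C, 5% CO2) transformed, then infected 24 h with late-phase L. chagasi promastigotes at parasite:cell 10:1. Treated with compound dilutions (top 100 μM) 5 days at 37 °C, 5% CO2, medium changed once after 3 days. Infected cells counted per 300 cells on methanol-fixed Giemsa slides; IC50/IC90 by sigmoidal regression; triplicates, repeated twice.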

[10] = Selectivity index, CC50 for human THP1 cells to IC50 for Leishmania chagasi MHOM/BR/74/PP75 amastigotes; format: functional, THP-1; procedure, shortened: as §3

| IC50 (Trypanosoma cruzi [2]) | IC90 (Trypanosoma cruzi [2]) | IC50 (Trypanosoma cruzi [4]) | IC90 (Trypanosoma cruzi [4]) | IC50 (Leishmania chagasi [6]) | IC90 (Leishmania chagasi [6]) | IC50 (Leishmania chagasi [9]) | IC90 (Leishmania chagasi [9]) | Structure (SMILES) | CC50 at 72 h [1] | CC90 at 72 h [1] | Selectivity Index [3] | Selectivity Index [5] | CC50 at 72 h [7] | CC90 at 72 h [7] | Selectivity Index [8] | Selectivity Index [10] |
| --- | --- | --- | --- | --- | --- | --- | --- | --- | --- | --- | --- | --- | --- | --- | --- | --- |
| 6.1 µM | 35.3 µM | 50.5 µM | > 100 µM | > 100 µM | > 100 µM | > 100 µM | > 100 µM | Cc1ccc([C@@H]2C[C@H](O)Cc3cc(C)ccc3N2)cc1 (relative stereo) | > 300 µM | > 300 µM | >49 | >6 | 172 µM | > 300 µM | >1 | >1 |
| 16.4 µM | 29.7 µM | > 100 µM | > 100 µM | 14.1 µM | 41 µM | > 100 µM | > 100 µM | O[C@@H]1Cc2cc(Cl)ccc2N[C@H](c2ccc(Cl)cc2)C1 (relative stereo) | 76.6 µM | > 300 µM | 4.65 | >0.8 | 49.2 µM | > 300 µM | 3.49 | >0.49 |
| 22.4 µM | 67.2 µM | 45.8 µM | 73.6 µM | 41.3 µM | 49.4 µM | > 100 µM | > 100 µM | Cc1ccc2c(c1)C[C@@H](O)C[C@@H](c1ccccc1Cl)N2 (relative stereo) | 82.4 µM | > 300 µM | 3.67 | 1.8 | 85.2 µM | > 300 µM | 2.06 | >0.85 |
| 27.2 µM | 54.4 µM | > 94.9 µM | > 94.9 µM | 9.54 µM | 11.7 µM | > 94.9 µM | > 94.9 µM | O[C@@H]1Cc2cc(Cl)ccc2N[C@H](c2ccc(Br)cc2)C1 (relative stereo) | 57.7 µM | 164 µM | 2.12 | >0.6 | 153 µM | 280 µM | 16.05 | >1.61 |
| 45.9 µM | > 100 µM | > 100 µM | > 100 µM | 17.1 µM | 77.7 µM | > 100 µM | > 100 µM | O[C@@H]1Cc2cc(F)ccc2N[C@H](c2ccc(Cl)cc2)C1 (relative stereo) | 194 µM | > 300 µM | 4.21 | >1.9 | 100 µM | > 300 µM | 5.86 | >1 |

The remaining lines, values behind:

| Structure (SMILES) | IC50 (Trypanosoma cruzi [2]) | IC90 (Trypanosoma cruzi [2]) | IC50 (Trypanosoma cruzi [4]) | IC90 (Trypanosoma cruzi [4]) | IC50 (Leishmania chagasi [6]) | IC90 (Leishmania chagasi [6]) | IC50 (Leishmania chagasi [9]) | IC90 (Leishmania chagasi [9]) | CC50 at 72 h [1] | CC90 at 72 h [1] | Selectivity Index [3] | Selectivity Index [5] | CC50 at 72 h [7] | CC90 at 72 h [7] | Selectivity Index [8] | Selectivity Index [10] |
| --- | --- | --- | --- | --- | --- | --- | --- | --- | --- | --- | --- | --- | --- | --- | --- | --- |
| O[C@@H]1Cc2cc(Cl)ccc2N[C@H](c2c(F)cccc2Cl)C1 (relative stereo) | 14.5 µM | 34.8 µM | > 34.1 µM | > 34.1 µM | 39.8 µM | 78.5 µM | 73.2 µM | > 100 µM | 92 µM | 182 µM | 6.36 | >2 | 110 µM | 214 µM | 2.76 | >1 |
| O[C@@H]1Cc2ccccc2N[C@H](c2c(Cl)cccc2Cl)C1 (relative stereo) | 48.9 µM | > 100 µM | 69.9 µM | > 100 µM | > 100 µM | > 100 µM | > 100 µM | > 100 µM | > 300 µM | > 300 µM | >6 | >4 | > 300 µM | > 300 µM | >3 | >3 |
| O[C@@H]1Cc2ccccc2N[C@H](c2c(F)cccc2Cl)C1 (relative stereo) | > 100 µM | > 100 µM | > 100 µM | > 100 µM | > 100 µM | > 100 µM | > 100 µM | > 100 µM | > 300 µM | > 300 µM | >3 | >3 | > 300 µM | > 300 µM | >3 | >3 |
| O[C@@H]1Cc2cc(Cl)ccc2N[C@H](c2c(Cl)cccc2Cl)C1 (relative stereo) | 14.8 µM | 53 µM | > 32.5 µM | > 32.5 µM | 14.7 µM | 30.3 µM | > 32.5 µM | > 32.5 µM | 49.9 µM | 176 µM | 3.36 | >1 | 59.6 µM | > 293 µM | 4.06 | >1 |
| O[C@@H]1Cc2cc(Cl)ccc2N[C@H](c2ccccc2Cl)C1 (relative stereo) | 15.3 µM | 35.7 µM | > 100 µM | > 36.1 µM | 50.2 µM | > 100 µM | > 100 µM | > 100 µM | 106 µM | > 300 µM | 6.91 | >1 | 75.5 µM | > 300 µM | 1.5 | >0.75 |
| O[C@@H]1Cc2cc(Cl)ccc2N[C@H](c2ccccc2F)C1 (relative stereo) | 17.3 µM | 79.9 µM | > 38.1 µM | > 38.1 µM | 54.5 µM | > 100 µM | > 100 µM | > 100 µM | 182 µM | > 300 µM | 10.53 | >4 | 110 µM | 273 µM | 2.02 | >1 |
| O[C@@H]1Cc2ccccc2N[C@H](c2ccccc2Cl)C1 (relative stereo) | 49.7 µM | > 100 µM | > 100 µM | > 100 µM | 84.4 µM | > 100 µM | > 100 µM | > 100 µM | > 300 µM | > 300 µM | >6 | >3 | > 300 µM | > 300 µM | >3 | >3 |
| O[C@@H]1Cc2ccccc2N[C@H](c2ccccc2F)C1 (relative stereo) | 63 µM | > 100 µM | > 100 µM | > 100 µM | > 100 µM | > 100 µM | > 100 µM | > 100 µM | > 300 µM | > 300 µM | >4 | >3 | > 300 µM | > 300 µM | >3 | >3 |
| C[C@@H]1[C@H](O)[C@@H](C)/C=C/C=C/C=C/C=C/C=C/C=C/C=C/[C@H](O[C@@H]2O[C@H](C)[C@@H](O)[C@H](N)[C@@H]2O)C[C@@H]2O[C@](O)(C[C@@H](O)C[C@@H](O)[C@H](O)CC[C@@H](O)C[C@@H](O)CC(=O)O[C@H]1C)C[C@H](O)[C@H]2C(=O)O [AMPHOTERICIN B] |  |  |  |  | 0.02 µM | 0.02 µM | 0.08 µM | 0.14 µM |  |  |  |  | 8.79 µM | 34.9 µM | 439.5 | 109.87 |
| CC1CS(=O)(=O)CCN1/N=C/c1ccc([N+](=O)[O-])o1 (centres undefined) [NIFURTIMOX] | 2.33 µM | 23.4 µM | 2.3 µM | 9.06 µM |  |  |  |  | 61.4 µM | > 300 µM | 26.36 | 26.7 |  |  |  |  |
